Active and inactive are the calls of the source. The calls are words filed in the database; no cut-off is given here.
Experiments:
NCI/ADR-RES [1] = assay: Selectivity index, ratio of GI50 for human MCF7 cells to GI50 for human MCF7/ADR cells; type: functional
[2] = Antiproliferative activity against human MCF7/ADR cells after 96 hrs by MTT assay; type: functional; details: NCI/ADR-RES
Outline: (§1)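 MTT: cells seeded at 1.5-4.0 × 10^4 cells/mL and incubated overnight at 37 C, then exposed to 5-9 concentrations (DMSO stocks diluted in growth medium; final DMSO ≤0.5%) for 96 h. MTT added at 0.5 mg/mL for a further 4 h at 37 C and the formazan dissolved. Inhibition calculated relative to control; GI50 estimated by curve fitting; 3-5 repeats, mean ± SD.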

MCF7 [3] = assay: Antiproliferative activity against human MCF7 cells after 96 hrs by MTT assay; type: functional; details: MCF7, 96 h; outline: as §1
MDR1 (ABCB1) [4] = target: T1, MDR1 (ABCB1) (Homo sapiens, UniProt P08183); assay: Activity at MDR1 (unknown origin) expressed in MDCK cells assessed as permeability across basolateral to apical after 90 mins by LC-MS/MS analysis; type: ADME, cell-based
[5] = Permeability across apical to basolateral side in MDCK cells after 90 mins by LC-MS/MS analysis; type: ADME, cell-based, Canis lupus familiaris; details: dog
Outline: (§2)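 Wild-type MDCK cells on Transwell filters. Transport was run in HBSS pH 7.4 at 37 °C in A-B and B-A directions, and plates were separated after 90 min incubation. Efflux ratio is Papp(B-A)/Papp(A-B). Papp is reported as "<" when receiver concentrations were below the quantitation limit.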

[6] = Permeability across basolateral to apical side in MDCK cells after 90 mins by LC-MS/MS analysis; type: ADME, cell-based, Canis lupus familiaris; details: dog; outline: as §2
[7] = Efflux ratio of permeability across basolateral to apical side over apical to basolateral side in MDCK cells; type: ADME, cell-based, Canis lupus familiaris; details: dog; outline: as §2
MDR1 (ABCB1) [8] = target: T1, MDR1 (ABCB1); assay: Activity at MDR1 (unknown origin) expressed in MDCK cells assessed as efflux ratio of permeability across basolateral to apical side over apical to basolateral side; type: ADME, cell-based
MDR1 (ABCB1) [9] = target: T1, MDR1 (ABCB1); assay: Activity at MDR1 (unknown origin) expressed in MDCK cells assessed as permeability across apical to basolateral after 90 mins by LC-MS/MS analysis; type: ADME, cell-based
[10] = Cell cycle arrest in human MCF7/ADR cells assessed as accumulation at sub-G1 phase at 0.25 uM after 48 hrs by propidium iodide staining based flow cytometry (reference value: […]); type: functional; details: NCI/ADR-RES
MCF7 [11] = assay: Downregulation of cyclin D1 expression in human MCF7 cells at 0.5 uM after 24 and 48 hrs by western blot analysis; type: functional, cell-based
Outline: (§3)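 Lysates from treated cells were immunoblotted. Membranes were blocked in 5% nonfat milk, incubated overnight at 4 C with antibodies to PARP, p27, cyclin D1 or cyclin B1, and detected by enhanced chemiluminescence.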

MCF7 [12] = assay: Upregulation of p27 expression in human MCF7 Cells at 0.5 uM after 24 and 48 hrs by western blot analysis; type: functional, cell-based; outline: as §3
MCF7 [13] = assay: Cell cycle arrest in human MCF7 cells assessed as accumulation at G1 phase at 0.5 uM after 24 hrs by propidium iodide staining based flow cytometry (reference value: 62.5 %); type: functional
Outline: (§4)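 Cells treated for 24 h or 48 h, then trypsinized, fixed in ice-cold 70% ethanol and stained with propidium iodide for flow cytometry. Percentages of cells in G1 and sub-G1 are compared with untreated cells.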

MCF7 [14] = assay: Downregulation of cyclin B1 expression in human MCF7 cells at 0.5 uM after 24 and 48 hrs by western blot analysis; type: functional, cell-based; outline: as §3
NCI/ADR-RES [15] = assay: Effect on cleaved PARP level in human MCF7/ADR cells at 0.1 uM after 24 and 48 hrs by western blot analysis; type: functional, cell-based; outline: as §3
MCF7 [16] = assay: Cell cycle arrest in human MCF7 cells assessed as accumulation at G1 phase after 24 and 48 hrs by propidium iodide staining based flow cytometry; type: functional; outline: as §4
[17] = Cell cycle arrest in human MCF7/ADR cells assessed as accumulation at G1 phase at 0.05 uM after 48 hrs by propidium iodide staining based flow cytometry (reference value: 56.9 %); type: functional; details: NCI/ADR-RES; outline: as §4
MCF7 [18] = assay: Effect on cleaved PARP level in human MCF7 cells at 0.5 uM after 24 and 48 hrs by western blot analysis; type: functional, cell-based; outline: as §3
[19] = Cell cycle arrest in human MCF7/ADR cells assessed as accumulation at G1 phase at 0.25 uM after 24 hrs by propidium iodide staining based flow cytometry (reference value: 54.6 %); type: functional; details: NCI/ADR-RES; outline: as §4
[20] = Cell cycle arrest in human MCF7/ADR cells assessed as accumulation at G1 phase at 0.05 uM after 24 hrs by propidium iodide staining based flow cytometry (reference value: 54.6 %); type: functional; details: NCI/ADR-RES; outline: as §4
NCI/ADR-RES [21] = assay: Effect on p27 expression in human MCF7/ADR cells at 0.1 uM after 48 hrs by western blot analysis; type: functional, cell-based; outline: as §3
MCF7 [22] = assay: Cell cycle arrest in human MCF7 cells assessed as accumulation at G1 phase at 0.5 uM after 48 hrs by propidium iodide staining based flow cytometry (reference value: 62.8 %); type: functional; outline: as §4
[23] = Cell cycle arrest in human MCF7/ADR cells assessed as accumulation at sub-G1 phase at 0.05 uM after 48 hrs by propidium iodide staining based flow cytometry (reference value: […]); type: functional; details: NCI/ADR-RES
MCF7 [24] = assay: Cell cycle arrest in human MCF7 cells assessed as accumulation at G1 phase at 0.25 uM after 48 hrs by propidium iodide staining based flow cytometry (reference value: 62.8%); type: functional; outline: as §4
[25] = Downregulation of cyclin D1 expression in human MCF7/ADR cells at 0.1 uM after 48 hrs by western blot analysis; type: functional, cell-based; details: NCI/ADR-RES; outline: as §3
[26] = Downregulation of cyclin B1 expression in human MCF7/ADR cells at 0.1 uM after 48 hrs by western blot analysis; type: functional, cell-based; details: NCI/ADR-RES; outline: as §3
[27] = Cell cycle arrest in human MCF7/ADR cells assessed as accumulation at G1 phase at 0.25 uM after 48 hrs by propidium iodide staining based flow cytometry (reference value: 56.9 %); type: functional; details: NCI/ADR-RES; outline: as §4
MCF7 [28] = assay: Cell cycle arrest in human MCF7 cells assessed as accumulation at G1 phase at 0.25 uM after 24 hrs by propidium iodide staining based flow cytometry (reference value: 62.5 %); type: functional; outline: as §4

T1 sequence (P08183 whole entry): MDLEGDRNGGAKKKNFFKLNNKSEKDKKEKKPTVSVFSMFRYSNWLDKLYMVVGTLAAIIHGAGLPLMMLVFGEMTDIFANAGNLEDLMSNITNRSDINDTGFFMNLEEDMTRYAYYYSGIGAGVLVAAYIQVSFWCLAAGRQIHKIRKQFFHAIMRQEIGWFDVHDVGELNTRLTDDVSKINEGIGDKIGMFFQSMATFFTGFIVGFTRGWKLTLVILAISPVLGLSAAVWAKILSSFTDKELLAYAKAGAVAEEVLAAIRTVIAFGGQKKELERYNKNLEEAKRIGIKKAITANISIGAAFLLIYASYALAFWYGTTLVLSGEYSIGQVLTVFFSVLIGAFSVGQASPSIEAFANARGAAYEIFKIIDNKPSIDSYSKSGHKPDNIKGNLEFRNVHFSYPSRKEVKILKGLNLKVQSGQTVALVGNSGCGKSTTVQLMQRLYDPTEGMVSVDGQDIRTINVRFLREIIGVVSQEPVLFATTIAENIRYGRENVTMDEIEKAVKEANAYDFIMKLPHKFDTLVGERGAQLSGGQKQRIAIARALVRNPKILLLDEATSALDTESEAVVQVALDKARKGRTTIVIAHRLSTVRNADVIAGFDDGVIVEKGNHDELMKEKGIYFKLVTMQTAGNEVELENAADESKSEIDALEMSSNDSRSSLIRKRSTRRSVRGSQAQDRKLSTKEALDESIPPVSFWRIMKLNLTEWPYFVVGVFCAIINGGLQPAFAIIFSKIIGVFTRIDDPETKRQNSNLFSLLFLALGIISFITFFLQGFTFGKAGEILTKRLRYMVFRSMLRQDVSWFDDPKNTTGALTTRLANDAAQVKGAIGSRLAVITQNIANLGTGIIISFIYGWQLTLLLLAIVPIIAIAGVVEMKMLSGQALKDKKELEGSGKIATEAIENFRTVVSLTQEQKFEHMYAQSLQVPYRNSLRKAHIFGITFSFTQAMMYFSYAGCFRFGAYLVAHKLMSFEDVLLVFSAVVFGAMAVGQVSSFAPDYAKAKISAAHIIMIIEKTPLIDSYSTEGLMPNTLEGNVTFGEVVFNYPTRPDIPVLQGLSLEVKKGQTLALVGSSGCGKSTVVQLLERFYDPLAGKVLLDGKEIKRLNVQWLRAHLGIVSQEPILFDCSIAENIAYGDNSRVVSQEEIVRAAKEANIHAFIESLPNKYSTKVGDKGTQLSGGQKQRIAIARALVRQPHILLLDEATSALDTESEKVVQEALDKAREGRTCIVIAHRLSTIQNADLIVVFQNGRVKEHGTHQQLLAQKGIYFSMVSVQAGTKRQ

SMILES: C[C@H]1[C@@H](Oc2ccc(CN3CCN(c4ccccc4)CC3)cc2)O[C@@H]2O[C@@]3(C)CC[C@H]4[C@H](C)CC[C@@H]1[C@@]24OO3
- RatioGI50 (NCI/ADR-RES [1]): 11.43
- GI50 [2]: 21 nM
- GI50 (MCF7 [3]): 240 nM

SMILES: C[C@H]1[C@@H](Oc2ccc(/C=C/C(=O)N3CCN(c4ccc(F)cc4)CC3)cc2)O[C@@H]2O[C@@]3(C)CC[C@H]4[C@H](C)CC[C@@H]1[C@@]24OO3
- RatioGI50 (NCI/ADR-RES [1]): 8.57
- GI50 [2]: 38 nM
- GI50 (MCF7 [3]): 270 nM

SMILES: COc1ccccc1N1CCN(C(=O)Cc2ccc(O[C@H]3O[C@@H]4O[C@@]5(C)CC[C@H]6[C@H](C)CC[C@@H]([C@H]3C)[C@@]46OO5)cc2)CC1
- RatioGI50 (NCI/ADR-RES [1]): 10.93
- GI50 [2]: 43 nM
- GI50 (MCF7 [3]): 470 nM

SMILES: C[C@H]1[C@@H](Oc2ccc(CN3CCN(c4ccccn4)CC3)cc2)O[C@@H]2O[C@@]3(C)CC[C@H]4[C@H](C)CC[C@@H]1[C@@]24OO3
- RatioGI50 (NCI/ADR-RES [1]): 3.09
- GI50 [2]: 55 nM
- GI50 (MCF7 [3]): 170 nM

SMILES: COc1cccc2c1C(=O)c1c(O)c3c(c(O)c1C2=O)C[C@@](O)(C(=O)CO)C[C@@H]3O[C@H]1C[C@H](N)[C@H](O)[C@H](C)O1.Cl [DOXORUBICIN HYDROCHLORIDE]
- RatioGI50 (NCI/ADR-RES [1]): 0.1
- GI50 [2]: 520 nM
- GI50 (MCF7 [3]): 54 nM

SMILES: C[C@H]1[C@@H](Oc2ccc(/C=C/C(=O)N3CCN(c4ccccn4)CC3)cc2)O[C@@H]2O[C@@]3(C)CC[C@H]4[C@H](C)CC[C@@H]1[C@@]24OO3
- RatioGI50 (NCI/ADR-RES [1]): 2.64
- GI50 [2]: 110 nM
- GI50 (MCF7 [3]): 290 nM

SMILES: C[C@H]1[C@@H](Oc2ccc(CC(=O)N3CCN(c4ccc(F)cc4)CC3)cc2)O[C@@H]2O[C@@]3(C)CC[C@H]4[C@H](C)CC[C@@H]1[C@@]24OO3
- RatioGI50 (NCI/ADR-RES [1]): 7.11
- GI50 [2]: 44 nM
- GI50 (MCF7 [3]): 290 nM

SMILES: COCCc1ccc(OCC(O)CNC(C)C)cc1 (stereo unspecified) [METOPROLOL]
- Papp B→A at 1.5 h (MDR1 (ABCB1) [4]): 23.7 ×10⁻⁶ cm/s
- Papp A→B at 1.5 h [5]: 24.3 ×10⁻⁶ cm/s
- Papp B→A at 1.5 h [6]: 18.5 ×10⁻⁶ cm/s
- efflux ratio [7]: 0.76
- efflux ratio (MDR1 (ABCB1) [8]): 1.07
- Papp A→B at 1.5 h (MDR1 (ABCB1) [9]): 22.2 ×10⁻⁶ cm/s

SMILES: C[C@H]1[C@@H](Oc2ccc(CC(=O)N3CCN(c4ccccn4)CC3)cc2)O[C@@H]2O[C@@]3(C)CC[C@H]4[C@H](C)CC[C@@H]1[C@@]24OO3
- RatioGI50 (NCI/ADR-RES [1]): 12
- GI50 [2]: 80 nM
- GI50 (MCF7 [3]): 960 nM

SMILES: C[C@H]1[C@@H](Oc2ccc(/C=C/C(=O)N3CCN(c4cccc(C(F)(F)F)c4)CC3)cc2)O[C@@H]2O[C@@]3(C)CC[C@H]4[C@H](C)CC[C@@H]1[C@@]24OO3
- Activity [10]: 8.7%
- Papp B→A at 1.5 h (MDR1 (ABCB1) [4]): < 1 ×10⁻⁶ cm/s
- inhibition (MCF7 [11]): Active
- Activity (MCF7 [12]): Active
- Papp A→B at 1.5 h [5]: < 1.82 ×10⁻⁶ cm/s
- Activity (MCF7 [13]): 73.8%
- inhibition (MCF7 [14]): Active
- Activity (NCI/ADR-RES [15]): inactive
- Activity (MCF7 [16]): Dose-dependent effect
- Activity [17]: 65.2%
- RatioGI50 (NCI/ADR-RES [1]): 15.24
- Papp B→A at 1.5 h [6]: < 0.93 ×10⁻⁶ cm/s
- Activity (MCF7 [18]): inactive
- Activity [19]: 70.2%
- GI50 [2]: 21 nM
- Activity [20]: 71.5%
- Activity (NCI/ADR-RES [21]): inactive
- Activity (MCF7 [22]): 83.4%
- Activity [23]: 2.4%
- Activity (MCF7 [24]): 82.3%
- GI50 (MCF7 [3]): 320 nM
- inhibition [25]: Active
- Papp A→B at 1.5 h (MDR1 (ABCB1) [9]): < 1.83 ×10⁻⁶ cm/s
- inhibition [26]: Active
- Activity [27]: 62.6%
- Activity (MCF7 [28]): 70%

Source: ChEMBL document CHEMBL3751676, “Combating P-glycoprotein-mediated multidrug resistance with 10-O-phenyl dihydroartemisinin ethers in MCF-7 cells” (Eur J Med Chem, 2016)
